Experimental data as given in ChEMBL document CHEMBL1649123, “Erythromycin- and chloramphenicol-induced ribosomal assembly defects are secondary effects of protein synthesis inhibition” (2009).
Calls of active or inactive are those of the source.

Legend:
Escherichia coli [1] = assay: Inhibition of ribosomal subunit assembly in Escherichia coli assessed as retardation of 16S rRNA processing at 7 ug/ml after 2 hrs by primer extension analysis at 25 degC; format: functional, organism-based
In short: (§1)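 Ribosomes from MG1655 drug-treated in 2× YT (1 h at 37°C or 2 h at 25°C from A600 0.2) were separated on 10–25% sucrose gradients. RNA was isolated from fractions by isopropanol precipitation and guanidinium thiocyanate/silica binding. 5′ ends of 23S and 16S rRNA were mapped by reverse transcription from specific primers, alongside sequencing lanes.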

Escherichia coli [2] = assay: Inhibition of ribosomal subunit assembly in Escherichia coli assessed as accumulation of partially processed 23S rRNA in 30S, 40S and 50S fractions at 100 ug/ml after 2 hrs by primer extension analysis at 25 degC; format: functional, organism-based; in short: as §1
Escherichia coli [3] = assay: Inhibition of ribosomal subunit assembly in Escherichia coli assessed as retardation of 16S rRNA processing at 7 ug/ml after 1 hr by primer extension analysis at 37 degC; format: functional, organism-based; in short: as §1
Escherichia coli [4] = assay: Inhibition of ribosomal subunit assembly in Escherichia coli assessed as accumulation of partially processed 23S rRNA in 30S, 40S and 50S fractions at 100 ug/ml after 1 hr by primer extension analysis at 37 degC; format: functional, organism-based; in short: as §1
Escherichia coli [5] = assay: Inhibition of large ribosomal subunit assembly in Escherichia coli assessed as accumulation of 23S rRNA in 70S and 50S fractions at 7 ug/ml after 2 hrs by sucrose gradient fractionation at 25 degC; format: functional, organism-based
In short: (§2)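 MG1655 grown in 2× YT at 25 or 37°C to A600 0.2, then drug added (final concentration as per line). Incubated 2 h at 25°C or 1 h at 37°C. Freeze-thaw lysis used lysozyme and DNase I. Lysate was run on a 10–25% sucrose gradient in buffer D, pH 8, for 13.5 h at 4°C. Fraction RNA was dot-blotted with 32P-labelled 16S/23S oligonucleotide probes, loading 0.2 pmol 50S-fraction 23S RNA.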

Escherichia coli [6] = assay: Inhibition of ribosomal subunit assembly in Escherichia coli assessed as retardation of 16S rRNA processing at 100 ug/ml after 1 hr by primer extension analysis at 37 degC; format: functional, organism-based; in short: as §1
Escherichia coli [7] = assay: Inhibition of large ribosomal subunit assembly in Escherichia coli assessed as accumulation of 23S rRNA in 40S fraction at 7 ug/ml after 1 hr by sucrose gradient fractionation at 37 degC; format: functional, organism-based; in short: as §2
Escherichia coli [8] = assay: Antimicrobial activity against Escherichia coli at 7 ug/ml after 8 hrs; format: functional
In short: (§3)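 E. coli MG1655 culture growth followed by optical density over 8 h, with the drug-treated culture expressed relative to an untreated control culture.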

Escherichia coli [9] = assay: Inhibition of ribosomal subunit assembly in Escherichia coli assessed as accumulation of assembly-deffective particles between 50S and 20S regions after 60 mins by sucrose gradient fractionation; format: functional, organism-based
In short: (§4)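 Cells grown at 37°C in tryptone/yeast extract/NaCl to A600 0.2, then exposed to erythromycin (final 100 μg/ml) or chloramphenicol (final 7 μg/ml). After 5, 10 or 60 min, pulsed 5 min with [3H]uridine, 2 μCi per 50 ml; some samples chased 5 min with rifampin, final 500 μg/ml. Sucrose gradients cut into 40 fractions; TCA-precipitable radioactivity counted by scintillation.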

Escherichia coli [10] = assay: Inhibition of ribosomal subunit assembly in Escherichia coli assessed as retardation of 16S rRNA processing at 100 ug/ml after 2 hrs by primer extension analysis at 25 degC; format: functional, organism-based; in short: as §1
Escherichia coli [11] = assay: Inhibition of ribosomal subunit assembly in Escherichia coli assessed as reduction in mature 23S rRNA at 7 ug/ml; format: functional
Escherichia coli [12] = assay: Inhibition of small ribosomal subunit assembly in Escherichia coli assessed as accumulation of 16S rRNA at 7 ug/ml after 1 hr by sucrose gradient fractionation at 37 degC; format: functional, organism-based; in short: as §2
Escherichia coli [13] = assay: Inhibition of small ribosomal subunit assembly in Escherichia coli assessed as accumulation of 16S rRNA at 7 ug/ml after 2 hrs by sucrose gradient fractionation at 25 degC; format: functional, organism-based; in short: as §2
Escherichia coli [14] = assay: Inhibition of ribosomal subunit assembly in Escherichia coli assessed as accumulation of partially processed 23S rRNA in 30S, 40S and 50S fractions at 7 ug/ml after 2 hrs by primer extension analysis at 25 degC; format: functional, organism-based; in short: as §1
Escherichia coli [15] = assay: Inhibition of large ribosomal subunit assembly in Escherichia coli assessed as accumulation of 23S rRNA in 40S fraction at 7 ug/ml after 2 hrs by sucrose gradient fractionation at 25 degC; format: functional, organism-based; in short: as §2
Escherichia coli [16] = assay: Inhibition of large ribosomal subunit assembly in Escherichia coli assessed as accumulation of 23S rRNA in 70S and 50S fractions at 7 ug/ml after 1 hr by sucrose gradient fractionation at 37 degC; format: functional, organism-based; in short: as §2
Escherichia coli [17] = assay: Inhibition of ribosomal subunit assembly in Escherichia coli assessed as accumulation of partially processed 23S rRNA in 30S, 40S and 50S fractions at 7 ug/ml after 1 hr by primer extension analysis at 37 degC; format: functional, organism-based; in short: as §1
Escherichia coli [18] = assay: Inhibition of ribosomal subunit assembly in Escherichia coli assessed as accumulation of assembly-deffective particles between 50S and 20S regions after 10 mins by sucrose gradient fractionation; format: functional, organism-based; in short: as §4
Escherichia coli [19] = assay: Inhibition of large ribosomal subunit assembly in Escherichia coli assessed as accumulation of 23S rRNA in 40S fraction at 100 ug/ml after 2 hrs by sucrose gradient fractionation at 25 degC; format: functional, organism-based; in short: as §2
Escherichia coli [20] = assay: Inhibition of large ribosomal subunit assembly in Escherichia coli assessed as accumulation of 23S rRNA in 40S fraction at 100 ug/ml after 1 hr by sucrose gradient fractionation at 37 degC; format: functional, organism-based; in short: as §2
Escherichia coli [21] = assay: Inhibition of ribosomal subunit assembly in Escherichia coli assessed as reduction in mature 23S rRNA at 100 ug/ml; format: functional
Escherichia coli [22] = assay: Antimicrobial activity against Escherichia coli at 100 ug/ml after 8 hrs; format: functional; in short: as §3
Staphylococcus aureus [23] = assay: Antimicrobial activity against Staphylococcus aureus UCN14 with A2058T mutation in rrl allele; format: functional
In short: (§5)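 Clinical S. aureus isolates carrying rRNA operon mutations: UCN14 has A2058T in 4 of 5 rrl alleles, UCN17 has A2058G in 4 of 6, and UCN18 has A2059G in 3 of 5. MIC was determined for erythromycin by microbroth dilution in 96-well plates.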

Escherichia coli [24] = assay: Inhibition of large ribosomal subunit assembly in Escherichia coli assessed as accumulation of 23S rRNA in 70S and 50S fractions at 100 ug/ml after 1 hr by sucrose gradient fractionation at 37 degC; format: functional, organism-based; in short: as §2
Escherichia coli [25] = assay: Inhibition of large ribosomal subunit assembly in Escherichia coli assessed as accumulation of 23S rRNA in 70S and 50S fractions at 100 ug/ml after 2 hrs by sucrose gradient fractionation at 25 degC; format: functional, organism-based; in short: as §2
Escherichia coli [26] = assay: Inhibition of ribosomal subunit assembly in Escherichia coli assessed as reduction in mature 23S rRNA at 7 ug/ml in presence of E-peptide; format: functional
Escherichia coli [27] = assay: Inhibition of small ribosomal subunit assembly in Escherichia coli assessed as accumulation of 16S rRNA at 100 ug/ml after 2 hrs by sucrose gradient fractionation at 25 degC; format: functional, organism-based; in short: as §2
Staphylococcus aureus [28] = assay: Antimicrobial activity against Staphylococcus aureus UCN18 with A2059G mutation in rrl allele; format: functional; in short: as §5
Staphylococcus aureus [29] = assay: Antimicrobial activity against Staphylococcus aureus UCN17 with A2058G mutation in rrl allele; format: functional; in short: as §5
Escherichia coli [30] = assay: Inhibition of small ribosomal subunit assembly in Escherichia coli assessed as accumulation of 16S rRNA at 100 ug/ml after 1 hr by sucrose gradient fractionation at 37 degC; format: functional, organism-based; in short: as §2

O=C(N[C@H](CO)[C@H](O)c1ccc([N+](=O)[O-])cc1)C(Cl)Cl [CHLORAMPHENICOL]
50%: inhibition at 7 µg/mL (Escherichia coli [11])
active: inhibition (Escherichia coli [1]) | inhibition (Escherichia coli [2]) | inhibition (Escherichia coli [3]) | inhibition (Escherichia coli [4]) | inhibition (Escherichia coli [5]) | inhibition (Escherichia coli [6]) | inhibition (Escherichia coli [7]) | inhibition (Escherichia coli [9]) | inhibition (Escherichia coli [10]) | inhibition (Escherichia coli [12]) | inhibition (Escherichia coli [13]) | inhibition (Escherichia coli [14]) | inhibition (Escherichia coli [15]) | inhibition (Escherichia coli [16]) | inhibition (Escherichia coli [17]) | inhibition (Escherichia coli [18])
70%: Activity (Escherichia coli [8])

CC[C@H]1OC(=O)[C@H](C)[C@@H](O[C@H]2C[C@@](C)(OC)[C@@H](O)[C@H](C)O2)[C@H](C)[C@@H](O[C@@H]2O[C@H](C)C[C@H](N(C)C)[C@H]2O)[C@](C)(O)C[C@@H](C)C(=O)[C@H](C)[C@@H](O)[C@]1(C)O [ERYTHROMYCIN]
70%: Activity (Escherichia coli [22])
512 µg/mL: MIC (Staphylococcus aureus [23]) | MIC (Staphylococcus aureus [28]) | MIC (Staphylococcus aureus [29])
active: inhibition (Escherichia coli [1]) | inhibition (Escherichia coli [2]) | inhibition (Escherichia coli [3]) | inhibition (Escherichia coli [4]) | inhibition (Escherichia coli [6]) | inhibition (Escherichia coli [19]) | Activity (Escherichia coli [20]) | inhibition (Escherichia coli [9]) | inhibition (Escherichia coli [10]) | inhibition (Escherichia coli [14]) | inhibition (Escherichia coli [24]) | inhibition (Escherichia coli [25]) | inhibition (Escherichia coli [27]) | inhibition (Escherichia coli [17]) | inhibition (Escherichia coli [18]) | inhibition (Escherichia coli [30])
30%: inhibition at 100 µg/mL (Escherichia coli [21])
60%: inhibition at 7 µg/mL (Escherichia coli [26])
